This note sets out measurements from ChEMBL document CHEMBL4229344 (Eur J Med Chem, 2018).

Experiment [1] has as its target Calcium/calmodulin-dependent protein kinase type IV (Homo sapiens) (UniProt Q16566). Kind of experiment: Binding affinity to wild-type human partial length CAMK4 (A22 to A322 residues) expressed in bacterial expression system assessed as residual binding level at 1 uM by Kinomescan method relative to control.
In experiment [2] the test system is Epidermal growth factor receptor (Homo sapiens), P00533 [G719C]. Kind of experiment: Binding affinity to human partial length EGFR G719C mutant (R669 to V1011 residues) expressed in bacterial expression system assessed as residual binding level at 1 uM by Kinomescan method relative to control. An outline of the steps: (§1)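 Kinome-wide single-concentration binding screen (KINOMEscan) at 1 μM against a panel of 468 purified kinases and mutants. Read-out is relative binding of each kinase compared with control. Selectivity across the panel was summarised as an S(10) score.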

Experiment [3] concerns the target Mitogen-activated protein kinase 9 (Homo sapiens) (UniProt P45984). As to the kind of experiment: Binding affinity to wild-type human full length JNK2 (M1 to Q382 residues) expressed in mammalian expression system assessed as residual binding level at 1 uM by Kinomescan method relative to control. An outline of the steps:
(§2)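 KINOMEscan competition binding against 468 purified kinases/mutants, test compound at 1 µM; residual binding relative to control.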

Experiment [4] concerns the target Mitogen-activated protein kinase kinase kinase kinase 2 (Homo sapiens) (UniProt Q12851). As to the kind of experiment: Binding affinity to wild-type human partial length MAP4K2 (M1 to G318 residues) expressed in mammalian expression system assessed as residual binding level at 1 uM by Kinomescan method relative to control.
The target in experiment [5] is Cyclin-dependent kinase 7 (Homo sapiens) (UniProt P50613). Kind of experiment: Binding affinity to wild-type human full length CDK7 (M1 to L344 residues) expressed in mammalian expression system assessed as residual binding level at 1 uM by Kinomescan method relative to control. An outline of the steps: as §2
In experiment [6] the target is Serine/threonine-protein kinase BRSK2 (Homo sapiens) (UniProt Q8IWQ3). As to the kind of experiment: Binding affinity to wild-type human full length BRSK2 (M1 to L674 residues) expressed in bacterial expression system assessed as residual binding level at 1 uM by Kinomescan method relative to control. In a few lines:
(§3)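 Single-concentration (1 μM) competition-binding screen run by KINOMEscan against a panel of 468 purified kinases and mutants. The read-out is the relative binding activity of the test compound to each kinase.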

The subject of experiment [7] is eIF-2-alpha kinase GCN2 (Homo sapiens), Q9P2K8 [S808G]. As to the kind of experiment: Binding affinity to wild-type human partial length GCN2 kinase domain 2 (R585 to T1018 residues) S808G mutant expressed in bacterial expression system assessed as residual binding level at 1 uM by Kinomescan method relative to control.
Experiment [8] has as its target Mitogen-activated protein kinase kinase kinase 5 (Homo sapiens) (UniProt Q99683). As to the kind of experiment: Binding affinity to wild-type human partial length ASK1 (E648 to S964 residues) expressed in bacterial expression system assessed as residual binding level at 1 uM by Kinomescan method relative to control. An outline of the steps: (§4)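 Single-concentration KINOMEscan (DiscoverX) binding screen at 1 μM against a panel of 468 purified kinases and mutants. The read-out is binding relative to control.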

For experiment [9], the system named is Mast/stem cell growth factor receptor Kit (Homo sapiens), P10721 [D816V]. As to the kind of experiment: Binding affinity to human partial length KIT D816V mutant (I571 to D952 residues) expressed in bacterial expression system assessed as residual binding level at 1 uM by Kinomescan method relative to control. In a few lines:
as §1

In experiment [10] the target is Fibroblast growth factor receptor 3 (Homo sapiens) (UniProt P22607). As to the kind of experiment: Binding affinity to wild-type human partial length FGFR3 (R442 to S771 residues) expressed in bacterial expression system assessed as residual binding level at 1 uM by Kinomescan method relative to control.
Experiment [11] deals with Serine/threonine-protein kinase LATS1 (Homo sapiens) (UniProt O95835). Kind of experiment: Binding affinity to wild-type human partial length LATS1 (Q678 to V1130 residues) expressed in bacterial expression system assessed as residual binding level at 1 uM by Kinomescan method relative to control.
The target in experiment [12] is Phosphatidylinositol 4,5-bisphosphate 3-kinase catalytic subunit gamma isoform (Homo sapiens) (UniProt P48736). As to the kind of experiment: Binding affinity to wild-type human partial length PIK3CG (S144 to A1102 residues) expressed in mammalian expression system assessed as residual binding level at 1 uM by Kinomescan method relative to control.
The target of experiment [13] is Tyrosine-protein kinase TXK (Homo sapiens) (UniProt P42681). As to the kind of experiment: Binding affinity to wild-type human partial length TXK (L238 to W527 residues) expressed in bacterial expression system assessed as residual binding level at 1 uM by Kinomescan method relative to control.
Experiment [14] addresses Mitogen-activated protein kinase 11 (Homo sapiens) (UniProt Q15759). Kind of experiment: Binding affinity to wild-type human full length p38-beta (M1 to Q364 residues) expressed in bacterial expression system assessed as residual binding level at 1 uM by Kinomescan method relative to control. In a few lines: as §4
The target in experiment [15] is Receptor tyrosine-protein kinase erbB-3 (Homo sapiens) (UniProt P21860). As to the kind of experiment: Binding affinity to wild-type human partial length ERBB3 (G684 to A987 residues) expressed in mammalian expression system assessed as residual binding level at 1 uM by Kinomescan method relative to control.
In experiment [16] the target is Serine/threonine-protein kinase DCLK2 (Homo sapiens) (UniProt Q8N568). As to the kind of experiment: Binding affinity to wild-type human partial length DCAMKL2 (K273 to V664 residues) expressed in bacterial expression system assessed as residual binding level at 1 uM by Kinomescan method relative to control.
Experiment [17] has as its target Calcium/calmodulin-dependent protein kinase type II subunit beta (Homo sapiens) (UniProt Q13554). Kind of experiment: Binding affinity to wild-type human partial length CAMK2B (M1 to Q380 residues) expressed in bacterial expression system assessed as residual binding level at 1 uM by Kinomescan method relative to control.
Experiment [18] addresses MAP kinase-activated protein kinase 5 (Homo sapiens) (UniProt Q8IW41). As to the kind of experiment: Binding affinity to wild-type human partial length MAPKAPK5 (M1 to D322 residues) expressed in mammalian expression system assessed as residual binding level at 1 uM by Kinomescan method relative to control.
Experiment [19] deals with Tyrosine-protein kinase ABL1 (Homo sapiens), P00519 [T315I]. As to the kind of experiment: Binding affinity to human phosphorylated ABL1 T315I mutant (S229 to K512 residues) expressed in mammalian expression system assessed as residual binding level at 1 uM by Kinomescan method relative to control. An outline of the steps: as §3
Experiment [20] has as its target Serine/threonine-protein kinase 26 (Homo sapiens) (UniProt Q9P289). Kind of experiment: Binding affinity to wild-type human full length MST4 (M1 to P416 residues) expressed in mammalian expression system assessed as residual binding level at 1 uM by Kinomescan method relative to control. An outline of the steps: as §4
Experiment [21] has as its system Fibroblast growth factor receptor 3 (Homo sapiens), P22607 [G697C]. Kind of experiment: Binding affinity to human partial length FGFR3 G697C mutant (R442 to S771 residues) expressed in bacterial expression system assessed as residual binding level at 1 uM by Kinomescan method relative to control. An outline of the steps: as §1
Experiment [22] has as its target Bone morphogenetic protein receptor type-2 (Homo sapiens) (UniProt Q13873). As to the kind of experiment: Binding affinity to wild-type human partial length BMPR2 (R179 to Q526 residues) expressed in mammalian expression system assessed as residual binding level at 1 uM by Kinomescan method relative to control. An outline of the steps:
as §4

Sequence of Tyrosine-protein kinase TXK (Homo sapiens) (P42681 whole entry, the tested form may be a part): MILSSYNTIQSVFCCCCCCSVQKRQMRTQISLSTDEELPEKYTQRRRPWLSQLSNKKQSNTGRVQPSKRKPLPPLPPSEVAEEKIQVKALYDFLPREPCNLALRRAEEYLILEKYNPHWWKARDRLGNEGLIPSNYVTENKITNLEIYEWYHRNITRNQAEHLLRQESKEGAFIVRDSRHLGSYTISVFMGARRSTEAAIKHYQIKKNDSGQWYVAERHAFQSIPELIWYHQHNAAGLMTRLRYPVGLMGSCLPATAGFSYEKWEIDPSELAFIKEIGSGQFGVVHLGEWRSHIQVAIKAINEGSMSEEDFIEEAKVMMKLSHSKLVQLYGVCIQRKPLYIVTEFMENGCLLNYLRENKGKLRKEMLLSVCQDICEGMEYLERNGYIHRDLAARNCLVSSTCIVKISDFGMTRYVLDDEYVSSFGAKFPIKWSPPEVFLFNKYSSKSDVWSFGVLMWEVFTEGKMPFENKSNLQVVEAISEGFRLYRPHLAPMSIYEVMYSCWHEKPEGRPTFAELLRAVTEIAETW
Sequence of MAP kinase-activated protein kinase 5 (Homo sapiens) (Q8IW41 whole entry, the tested form may be a part): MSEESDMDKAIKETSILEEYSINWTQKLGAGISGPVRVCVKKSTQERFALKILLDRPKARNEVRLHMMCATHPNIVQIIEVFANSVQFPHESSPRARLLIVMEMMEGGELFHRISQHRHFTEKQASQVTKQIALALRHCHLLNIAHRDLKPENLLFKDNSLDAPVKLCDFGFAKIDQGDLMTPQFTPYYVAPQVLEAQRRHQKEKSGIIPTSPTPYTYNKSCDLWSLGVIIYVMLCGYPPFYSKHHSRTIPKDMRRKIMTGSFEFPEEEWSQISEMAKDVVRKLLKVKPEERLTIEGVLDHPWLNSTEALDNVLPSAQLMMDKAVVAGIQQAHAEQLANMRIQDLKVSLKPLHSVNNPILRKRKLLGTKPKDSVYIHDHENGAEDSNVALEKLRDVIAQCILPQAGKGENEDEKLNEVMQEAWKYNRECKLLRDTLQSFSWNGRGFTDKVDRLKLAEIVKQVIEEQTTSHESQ
Sequence of Receptor tyrosine-protein kinase erbB-3 (Homo sapiens) (P21860 whole entry, the tested form may be a part): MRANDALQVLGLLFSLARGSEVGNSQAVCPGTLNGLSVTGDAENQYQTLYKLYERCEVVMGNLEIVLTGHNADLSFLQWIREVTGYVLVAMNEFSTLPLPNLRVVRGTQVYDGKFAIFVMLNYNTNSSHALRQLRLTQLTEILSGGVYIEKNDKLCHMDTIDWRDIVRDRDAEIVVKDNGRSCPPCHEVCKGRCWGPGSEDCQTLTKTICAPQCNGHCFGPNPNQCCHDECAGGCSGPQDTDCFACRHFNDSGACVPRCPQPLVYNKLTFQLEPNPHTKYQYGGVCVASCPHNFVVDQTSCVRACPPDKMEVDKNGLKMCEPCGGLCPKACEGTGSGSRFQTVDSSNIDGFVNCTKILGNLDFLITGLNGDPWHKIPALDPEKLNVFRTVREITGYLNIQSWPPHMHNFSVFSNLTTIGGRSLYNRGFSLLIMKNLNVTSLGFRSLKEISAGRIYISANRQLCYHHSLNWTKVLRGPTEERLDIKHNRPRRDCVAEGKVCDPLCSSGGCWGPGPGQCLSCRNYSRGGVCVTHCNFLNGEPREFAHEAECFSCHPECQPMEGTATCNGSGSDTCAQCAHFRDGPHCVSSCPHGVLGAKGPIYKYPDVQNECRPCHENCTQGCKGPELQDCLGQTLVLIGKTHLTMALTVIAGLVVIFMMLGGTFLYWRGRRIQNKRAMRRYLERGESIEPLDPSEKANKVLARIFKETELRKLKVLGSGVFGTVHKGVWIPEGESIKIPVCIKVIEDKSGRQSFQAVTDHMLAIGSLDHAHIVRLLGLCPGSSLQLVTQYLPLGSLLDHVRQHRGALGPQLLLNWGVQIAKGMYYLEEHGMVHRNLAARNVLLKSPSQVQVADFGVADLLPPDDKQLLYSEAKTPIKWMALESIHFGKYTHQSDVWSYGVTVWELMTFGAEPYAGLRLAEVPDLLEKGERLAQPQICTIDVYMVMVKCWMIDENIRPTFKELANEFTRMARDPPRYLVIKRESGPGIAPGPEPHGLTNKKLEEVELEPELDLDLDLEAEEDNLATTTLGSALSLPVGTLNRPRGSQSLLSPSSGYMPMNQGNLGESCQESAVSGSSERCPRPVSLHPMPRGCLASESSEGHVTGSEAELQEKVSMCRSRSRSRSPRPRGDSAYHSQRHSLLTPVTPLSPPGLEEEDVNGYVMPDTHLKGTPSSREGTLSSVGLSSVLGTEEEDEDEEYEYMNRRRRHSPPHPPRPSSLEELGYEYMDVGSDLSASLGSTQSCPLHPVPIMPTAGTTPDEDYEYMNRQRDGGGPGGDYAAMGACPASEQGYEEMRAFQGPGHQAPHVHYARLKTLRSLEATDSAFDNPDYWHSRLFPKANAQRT
Sequence of Mast/stem cell growth factor receptor Kit (Homo sapiens), P10721 [D816V] (P10721 whole entry D816V, the tested form may be a part): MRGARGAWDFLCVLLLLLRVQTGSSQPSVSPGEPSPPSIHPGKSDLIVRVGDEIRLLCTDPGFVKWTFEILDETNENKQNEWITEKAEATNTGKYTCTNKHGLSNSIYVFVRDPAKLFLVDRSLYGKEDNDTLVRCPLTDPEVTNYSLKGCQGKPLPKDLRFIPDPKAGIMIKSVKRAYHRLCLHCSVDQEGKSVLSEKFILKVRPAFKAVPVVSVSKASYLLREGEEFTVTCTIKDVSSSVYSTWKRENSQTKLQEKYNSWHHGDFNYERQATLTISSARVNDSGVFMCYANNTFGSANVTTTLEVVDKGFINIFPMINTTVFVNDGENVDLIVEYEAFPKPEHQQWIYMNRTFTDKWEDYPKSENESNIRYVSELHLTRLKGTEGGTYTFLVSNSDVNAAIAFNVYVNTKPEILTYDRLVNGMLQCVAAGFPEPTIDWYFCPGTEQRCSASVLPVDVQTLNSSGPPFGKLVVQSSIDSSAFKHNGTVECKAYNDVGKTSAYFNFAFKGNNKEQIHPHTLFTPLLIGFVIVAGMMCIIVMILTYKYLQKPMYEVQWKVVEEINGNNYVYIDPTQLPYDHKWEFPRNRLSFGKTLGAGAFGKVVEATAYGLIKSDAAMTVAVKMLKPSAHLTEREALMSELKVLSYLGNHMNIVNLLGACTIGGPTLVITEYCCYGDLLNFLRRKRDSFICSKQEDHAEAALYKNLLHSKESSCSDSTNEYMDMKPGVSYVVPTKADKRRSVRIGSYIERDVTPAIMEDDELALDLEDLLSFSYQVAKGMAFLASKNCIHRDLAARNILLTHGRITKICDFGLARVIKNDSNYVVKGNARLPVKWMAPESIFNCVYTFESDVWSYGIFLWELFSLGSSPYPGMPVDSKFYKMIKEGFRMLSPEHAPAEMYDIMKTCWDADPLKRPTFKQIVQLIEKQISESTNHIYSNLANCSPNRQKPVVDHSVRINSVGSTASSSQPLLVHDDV
Sequence of Mitogen-activated protein kinase kinase kinase 5 (Homo sapiens) (Q99683 whole entry, the tested form may be a part): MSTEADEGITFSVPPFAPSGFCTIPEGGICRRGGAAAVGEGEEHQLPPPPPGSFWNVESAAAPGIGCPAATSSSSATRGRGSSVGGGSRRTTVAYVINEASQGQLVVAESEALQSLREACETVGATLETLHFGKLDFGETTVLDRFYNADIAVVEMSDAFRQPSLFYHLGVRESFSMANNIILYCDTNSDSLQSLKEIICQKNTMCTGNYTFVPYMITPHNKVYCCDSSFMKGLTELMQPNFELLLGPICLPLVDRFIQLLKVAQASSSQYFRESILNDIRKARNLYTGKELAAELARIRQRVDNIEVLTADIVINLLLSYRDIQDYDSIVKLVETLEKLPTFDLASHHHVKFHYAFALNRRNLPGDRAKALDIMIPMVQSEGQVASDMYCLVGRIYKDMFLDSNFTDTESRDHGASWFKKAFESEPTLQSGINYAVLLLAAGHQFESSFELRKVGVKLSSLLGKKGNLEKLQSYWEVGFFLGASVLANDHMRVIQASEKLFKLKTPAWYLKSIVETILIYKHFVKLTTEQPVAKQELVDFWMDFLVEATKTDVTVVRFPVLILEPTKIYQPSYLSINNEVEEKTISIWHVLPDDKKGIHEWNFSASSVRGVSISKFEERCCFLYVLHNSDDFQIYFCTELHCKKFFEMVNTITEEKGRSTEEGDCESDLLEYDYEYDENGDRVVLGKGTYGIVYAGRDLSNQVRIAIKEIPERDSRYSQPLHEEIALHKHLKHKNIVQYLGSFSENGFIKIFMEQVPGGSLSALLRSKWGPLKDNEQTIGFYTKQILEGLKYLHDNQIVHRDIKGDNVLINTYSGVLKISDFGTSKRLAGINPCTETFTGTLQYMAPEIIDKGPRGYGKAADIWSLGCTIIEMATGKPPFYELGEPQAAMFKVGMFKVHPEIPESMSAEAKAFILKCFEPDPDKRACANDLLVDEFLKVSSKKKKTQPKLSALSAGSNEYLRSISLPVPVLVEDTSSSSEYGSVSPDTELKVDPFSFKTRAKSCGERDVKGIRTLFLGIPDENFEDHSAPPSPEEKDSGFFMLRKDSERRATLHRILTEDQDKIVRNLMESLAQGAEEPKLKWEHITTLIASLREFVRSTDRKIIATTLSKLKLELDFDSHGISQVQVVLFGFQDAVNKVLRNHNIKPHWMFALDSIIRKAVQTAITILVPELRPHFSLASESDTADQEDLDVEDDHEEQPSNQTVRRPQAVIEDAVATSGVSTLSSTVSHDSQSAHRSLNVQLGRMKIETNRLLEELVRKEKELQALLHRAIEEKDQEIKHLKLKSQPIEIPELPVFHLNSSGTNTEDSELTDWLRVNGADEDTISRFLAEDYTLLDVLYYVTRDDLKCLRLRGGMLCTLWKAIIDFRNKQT
Sequence of Cyclin-dependent kinase 7 (Homo sapiens) (P50613 whole entry, the tested form may be a part): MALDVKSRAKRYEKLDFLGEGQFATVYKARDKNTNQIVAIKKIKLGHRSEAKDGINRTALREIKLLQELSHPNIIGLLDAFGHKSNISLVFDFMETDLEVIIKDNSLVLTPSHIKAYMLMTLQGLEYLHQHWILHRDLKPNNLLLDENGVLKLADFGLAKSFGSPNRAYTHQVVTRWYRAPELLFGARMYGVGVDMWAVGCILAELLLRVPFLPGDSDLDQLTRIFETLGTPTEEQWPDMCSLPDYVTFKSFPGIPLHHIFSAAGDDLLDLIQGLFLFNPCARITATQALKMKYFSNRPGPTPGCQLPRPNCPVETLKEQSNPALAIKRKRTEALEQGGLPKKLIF

`Cc1ccc(NC(=O)c2ccc(CN(CCN(C)C)C(=O)c3cccnc3)cc2)cc1Nc1nccc(-c2cccnc2)n1`: the Activity is 98% in [1]; 88% in [2]; 91% in [3]; 100% in experiment [4]; 91% in [5]; 97% in [6]. For the same compound, the Activity in experiment [7] amounted to 71%; in [8], 100%; in experiment [9], 88%; in experiment [10], 100%; in [11] it was 98%; in experiment [12], 99%. Moreover, the Activity in [13] worked out at 100%; in experiment [14], 100%; in experiment [15], 95%; in experiment [16], 96%; in experiment [17], 99%; in [18], 100%. The Activity in [19] was 100%; in [20], 99%; in experiment [21], 100%; in experiment [22], 100%.
